Assay outcomes deposited in PubChem by several laboratories.
VLA-4 inh: inhibition in a human VLA-4 binding assay | P13612 | VLA-4 expressing cells, ligand binding flow cytometry | inhibition, % (about 7 µM as worked out from the volumes in the protocol) | hit rate 0.2% among 330,000; in the data active = inhibition above about 50%
GASC-1 inh: human JMJD2C demethylase inhibition | Q9H3R0 | GST-JMJD2C(1-420) H3K9me3 demethylation, DELFIA europium | inhibition, % at 2.35 µM | hit rate 0.069% among 330,000;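 active = more than half of a compound's replicate wells show inhibition beyond 50%, single wells judged on their own value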;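 also: signal counts dimethyl H3K9 product captured on neutravidin plate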
Target sequence (Q9H3R0 1-420 limits assumed): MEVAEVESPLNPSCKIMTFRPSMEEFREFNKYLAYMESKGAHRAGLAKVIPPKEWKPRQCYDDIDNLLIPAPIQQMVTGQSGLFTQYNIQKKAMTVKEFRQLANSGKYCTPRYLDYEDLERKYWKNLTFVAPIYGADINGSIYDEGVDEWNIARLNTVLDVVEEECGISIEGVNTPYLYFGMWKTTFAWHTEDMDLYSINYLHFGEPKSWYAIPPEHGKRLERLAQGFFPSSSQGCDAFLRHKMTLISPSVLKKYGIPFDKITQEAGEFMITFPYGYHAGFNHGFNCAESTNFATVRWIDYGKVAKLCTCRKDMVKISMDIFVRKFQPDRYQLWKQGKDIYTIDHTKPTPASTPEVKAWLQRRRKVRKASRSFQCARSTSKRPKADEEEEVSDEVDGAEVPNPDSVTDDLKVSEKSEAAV
procasp7 counter: counter-screen: procaspase-7 (human) activation; P55210; recombinant procaspase-7, Ac-DEVD-pNA absorbance 405 nm; D23A/D198A/D206A triple mutant, cannot self-cleave; scale: DMSO 0, 5 µM enzyme 100; activation, % at 8.5 µM; hit rate 0.093% among 330,000; AID 463210;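 active = percent activation above the screen-wide mean plus 3 SD, cut at about 25% in these data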
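Detection: p-Nitroaniline absorbance at 405 nm, read at 0 and 120 min; system: Uncleavable procaspase-7 mutant enzyme; evaluation: % activation from two-timepoint absorbance difference, scaled to controls; times: 1 h enzyme–compound preincubation and 2 h substrate reaction, both 25 °C; buffer or medium: Zinc-free HEPES pH 7.4 with 300 mM NaCl, 0.01% Triton X-100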
Hep lipid drop: modulators of hepatic lipid droplet formation; inhibition, % at 6.5 µM; hit rate 0.4% among 240,000; AML12 mouse hepatocytes, oleate lipid droplets, BODIPY imaging;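 active = lipid droplet intensity inhibited by at least 50%, with more than 500 cells counted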
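Test system: AML12 mouse liver cells; schedule: overnight exposure; technique: high-content imaging of BODIPY-stained droplets and DAPI nuclei; read-out: % inhibition of corrected integrated BODIPY droplet signal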
GRK2 inh: inhibitors of human GRK2 displacing RNA aptamer. P25098. bead flow cytometry, FAM-aptamer displacement from GRK2. inhibition of aptamer binding, % at 10 µM. hit rate 0.59% among 330,000. AID 488847;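 active = inhibition of aptamer binding above 40%, roughly 3 SD of noise, on plates passing a quality check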;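 also: median bead fluorescence of bound FAM aptamer so fluorescent compounds give negative values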
procasp3 activ: activates human procaspase-3 | hit rate 0.11% among 330,000 | P42574 | activation, % at 8.5 µM | recombinant procaspase-3 D3A, Ac-DEVD-pNA absorbance 405 nm;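 active = activation above the mean of all tested compounds plus 3 SD, cut at about 21% in these data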
Target sequence (P42574 whole entry D9A/D28A/D175A): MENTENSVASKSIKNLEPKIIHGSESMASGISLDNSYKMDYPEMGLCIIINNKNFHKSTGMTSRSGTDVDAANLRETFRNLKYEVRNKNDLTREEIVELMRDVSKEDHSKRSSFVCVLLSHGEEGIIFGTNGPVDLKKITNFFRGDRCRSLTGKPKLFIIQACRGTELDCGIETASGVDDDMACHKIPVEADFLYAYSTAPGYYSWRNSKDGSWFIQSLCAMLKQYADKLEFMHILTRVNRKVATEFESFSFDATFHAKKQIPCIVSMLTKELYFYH
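assay system = Procaspase-3 D3A mutant | signal = absorbance at 405 nm, 0 and 120 min | times = 1 h preincubation plus 2 h reaction at 25 °C | repeats = single replicate | read-out = % activation between DMSO and enzyme-spiked controls | medium = Zinc-free HEPES saline buffer with Triton X-100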
Lipid drop inh: confirmation of inhibitors of hepatic lipid droplet formation | shares compounds with Hep lipid drop | hit rate 65% among 870 | AML12 mouse hepatocytes, BODIPY lipid droplet imaging; droplets induced with 100 µM oleic acid | AID 463183 | inhibition, % at 5.2 µM;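 active = inhibition of lipid droplet metric at least 50%, with more than 300 cells in each of four replicates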
AML12 tox img: counter-screen for cytotoxicity in AML12 mouse hepatocytes | shares compounds with Hep lipid drop | DAPI nuclear morphology cytotoxicity imaging; stronger effect = higher value; cells fed 100 µM oleate overnight | z-score at 5 µM | hit rate 3% among 870; in the data active = z-score above about 6.3;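 also: compound exposure lasted overnight at 37 °C before fixation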
AML12 tox ATP: confirmation of cytotoxicity in AML12 mouse hepatocytes; shares compounds with Hep lipid drop; cytotoxicity, % at 50 µM; AML12 mouse hepatocyte viability, ATP luminescence; cells loaded with 100 µM oleic acid; AID 463219; 530 tested, under 10 active;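 active = cytotoxicity above 50% in each of four replicates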;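 also: compound exposure lasted overnight at 37 °C before the ATP read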
Numbers stand for hits; i = inactive; nt = no result shown. A selection: hits, their analogues and other compounds. The true share with any hit is near 1.3%.

SMILES	VLA-4 inh	GASC-1 inh	procasp7 counter	Hep lipid drop	GRK2 inh	procasp3 activ	Lipid drop inh	AML12 tox img	AML12 tox ATP
CCCSC(=O)N(CC)CC(=O)Nc1c(CC)cccc1CC	i	i	i	63.8	i	i	90.1	i	i
C/C(=N\Nc1ccc(S(=O)(=O)Nc2ccccc2)cc1[N+](=O)[O-])c1ccc(N2CCOCC2)cc1	i	i	i	51	i	i	72	i	i
CCS(=O)(=O)N1CCC2(CC1)OCCN2S(=O)(=O)c1ccc(OC)cc1	nt	i	nt	nt	nt	nt	nt	nt	nt
Cc1ccc(NC(=O)CCCc2c[nH]c3ccccc23)nc1	i	i	i	83	i	i	i	i	nt
COc1cccc(N2CCN(CC(=O)Nc3nnc(-c4ccccc4)s3)CC2)c1	i	i	i	59	i	i	95	i	i
COC(=O)[C@@]12CCCN1[C@H](c1ccc(-c3ccc(Cl)c(Cl)c3)c(OC)c1)[C@H]1C(=O)N(C)C(=O)[C@H]12	i	nt	i	nt	i	i	nt	nt	nt
CCS(=O)(=O)N1CCN(c2ccc([N+](=O)[O-])c(NCc3cccnc3)c2)CC1	i	i	i	59	i	i	i	i	nt
CCN1C(=O)/C(=C2\C=Cc3cc(C)ccc3N2CC)OC1=S	i	i	i	68	i	i	74	i	i
CN1CC(=O)Nc2ccc([N+](=O)[O-])cc2C1=O	i	i	i	91	i	i	i	i	nt
Cc1ccc2c(c1)C(O)(CC(=O)c1ccc(C)s1)C(=O)N2 (stereo unspecified)	i	i	i	i	i	i	nt	nt	nt
NC(N)=Nc1nc2ccccc2o1	i	i	i	i	i	i	nt	nt	nt
Cc1ccc(CNC(=O)c2ccc(N3CCC4(CC3)CC(c3ccccc3)=NO4)c(N)c2)cc1	i	i	i	52	i	i	89	i	i
CCCCc1ccc(N=N/C(C(=O)Nc2cc(OC)c(NC(C)=O)cc2OC)=C(/C)O)cc1	i	i	i	96.4	i	i	i	i	nt
C=CCOC(=O)C1=C(C)NC(SCC(N)=O)=C(C#N)C1c1cccs1 (stereo unspecified)	i	i	i	i	i	i	nt	nt	nt
CCN1CCN(c2cc(C(C)C)nc3c(-c4ccccc4)c(C)nn23)CC1	i	i	i	55	i	i	i	i	nt
CCn1c(=S)sc2c(=O)n(CC(=O)Nc3ccccc3OC)c(C)nc21	i	i	i	i	i	i	nt	nt	nt
Cc1ccc(C(C)(C)C)cc1S(=O)(=O)N1CCC(C(=O)N2CCN(c3ccc(O)cc3)CC2)CC1	i	i	i	nt	i	i	nt	nt	nt
Cc1ccc(C(=O)NCC(=O)OCC(=O)N2CC(C)OC(C)C2)cc1 (stereo unspecified)	i	i	i	nt	i	i	nt	nt	nt
CCOC(=O)c1c(C)[nH]c(C)c1S(=O)(=O)N1CCN(c2ccc([N+](=O)[O-])cc2)CC1	i	i	i	92.7	i	i	i	i	nt
CCCCc1ccc(NC(=O)CSc2nnc(C)c(=O)n2N)cc1	i	i	i	81.2	i	i	106.5	i	i
O=C(Cc1cccc2ccccc12)Nc1nc(-c2cccc([N+](=O)[O-])c2)cs1	i	i	i	68	i	i	100	i	i
COc1cccc(/C(C)=N/NC(=O)Cc2c(C)[nH][nH]c2=O)c1	i	i	i	63	i	i	i	i	nt
Cc1cccc(NC(=O)NCCN2CCN(c3ccccc3)CC2)c1C	i	i	i	nt	i	i	nt	nt	nt
C=CCNC(=S)N/N=C(\C)c1cccc(OC)c1	i	i	i	i	i	i	nt	nt	nt
Cc1ccc(S(=O)(=O)N2CCCCC2)cc1C(=O)N(C)CCOc1ccccc1	i	i	i	62	i	i	i	i	nt
SMILES	VLA-4 inh	GASC-1 inh	procasp7 counter	Hep lipid drop	GRK2 inh	procasp3 activ	Lipid drop inh	AML12 tox img	AML12 tox ATP
Cc1ccc(-c2[nH]c3ccccc3c2SCCNC(=O)c2ccc(S(=O)(=O)N3CCOCC3)cc2)cc1	i	i	i	54	i	i	91	i	i
CC1(C)Cc2c(sc(N)c2C#N)C(C)(C)N1	i	i	i	i	i	i	nt	nt	nt
CCOC(=O)C1CCN(S(=O)(=O)c2ccc3c(c2)NC(=O)C(C)C(=O)N3)CC1 (stereo unspecified)	i	i	i	63	i	i	87	i	i
Cc1ccc(C)c(NC(=O)CCC(=O)N/N=C/c2cc([N+](=O)[O-])ccc2O)c1	i	i	i	i	i	i	nt	nt	nt
CN1CCC(N(C)C(=O)c2cc(-c3ccc(F)cc3)nc3ccccc23)CC1	i	i	i	nt	i	i	nt	nt	nt
CCOC(=O)C1CCN(C(=O)C2(NC(=O)Nc3ccc(F)cc3F)CCCCC2)CC1	i	i	i	69	i	i	97	i	i
O=C(O)C[C@H]1c2cc(F)ccc2S(=O)(=O)N1C1CCCCC1	i	i	i	nt	i	i	nt	nt	nt
Cc1ccc(CNC(=O)CSc2nc3ccccc3[nH]2)cc1	i	i	i	i	nt	i	nt	nt	nt
COC(=O)c1ccc2c(c1)NC(=O)C(N(CC(C)C)CC(C)C)S2 (stereo unspecified)	i	i	i	83.6	i	i	i	i	nt
O=C(NCCc1ccccc1)[C@@H]1CC=C[C@@H]2CCN(Cc3ccccc3)C(=O)[C@@H]21	i	i	i	nt	i	i	nt	nt	nt
C/C(CC(=O)Nc1ccc(Cl)c(Cl)c1)=N\NC(=O)Cc1ccccc1	i	i	i	i	i	i	nt	nt	nt
COc1ccc(NC(=O)c2onc(C)c2Cl)cc1	i	i	i	i	i	i	nt	nt	nt
Cc1cccc(NC(=O)N2CCC(C(=O)c3ccc(F)cc3)CC2)c1	i	i	i	84	i	i	98	i	i
Nc1c(C(=O)c2ccccc2)sc2c1c(=O)[nH]c(=O)n2-c1ccccc1	i	i	i	i	i	i	nt	nt	nt
COc1ccccc1CNS(=O)(=O)c1ccc2c(c1)CC(C)N2C(=O)C1CCC1 (stereo unspecified)	i	i	i	64.4	i	i	99.3	i	i
O=C(CSCC(=O)N1CCCc2ccccc21)Nc1nc(-c2ccccc2)cs1	i	i	i	69	i	i	90	i	i
CC(C)Oc1ccc(C(=O)OC(C)C(=O)Nc2nc(-c3cccc([N+](=O)[O-])c3)cs2)cc1 (stereo unspecified)	i	i	i	91	i	i	97	i	i
O=C(CSCC(=O)N1CCCCC1)Nc1nc(-c2ccccc2)c(-c2ccccc2)s1	i	nt	i	89.2	i	i	104.4	i	i
O=[N+]([O-])c1ccccc1/C=C/C=N/Nc1ccc(S(=O)(=O)Nc2ccc(Cl)cc2)cc1[N+](=O)[O-]	i	i	i	60	i	i	i	i	i
